# Experimental data from different studies.
# Protocols differ between the studies behind these lines.
# Observed: cell growth or viability
Structure (SMILES),cell line,method,tested at,time,endpoint,value
c1ccc(-c2ccc(CNCC3(N4CCCC4)COC3)s2)cc1,T98G,,30 µM,48 h,viability,69%
C/C=C/C(=O)Nc1cc(Nc2nc(Nc3cnn(C)c3)c3sccc3n2)c(OC)cc1N(C)CCN(C)C,NCI-H1975,MTT,,,IC50,3.07 µM
Cc1cc2nc(-c3ccc(C(=O)NC4CCN(Cc5ccccc5)CC4)s3)[nH]c2cc1C,HEK293,,,,IC50,> 10 µM
Fc1ccc2[nH]cc(CNCC3(N4CCC(F)C4)COC3)c2c1 (centres unmarked),GBM6,,30 µM,48 h,viability,77.6%
COc1ccc(CCc2ccc(-c3c(C)[nH]c(C)c(Cl)c3=O)cc2)cc1,HEK293,,,,IC50,> 10 µM
COc1cc(-c2ccc(-c3ccc(C(=N)N)nc3)s2)cc(OC)c1OC,SF-539,SRB,,,GI50,1610 nM
COc1cccc(Oc2ccccc2NC(=O)CNC(=O)c2cccc3ccccc23)c1,SF-539,SRB,,48 h,GI50,224 nM
Fc1ccc2c(CNCC3(N4CCC(F)C4)COC3)c[nH]c2c1 (centres unmarked),GBM6,,30 µM,48 h,viability,85.6%
CCCc1n(Cc2ccc3ccccc3n2)cc[n+]1Cc1ccc2ccccc2n1,NCI-H322M,SRB,,,TGI,41.9 µM
CCC(=O)Nc1cc(Nc2nc(N3CCc4sccc4C3)c3cccnc3n2)c(OC)cc1N1CCOCC1,NCI-H1975,MTT,,,IC50,1.9 µM
O=C(c1cc(-c2ccco2)[nH]n1)N1CCN(S(=O)(=O)c2ccc(Br)cc2)CC1,HEK293,,,,IC50,> 10 µM
CC#CC(=O)N1CC[C@@H](n2cc(-c3ccc(Oc4c(F)cccc4F)cc3)c3c(N)n[nH]c(=O)c32)C1,KARPAS-422,ATP luminescence,,72 h,GI50,12100 nM
c1cc2c(cc1CNCC1(N3CCCC3)COC1)OCCO2,T98G,,30 µM,48 h,viability,97.2%
O=C(c1cc(-c2ccccc2O)on1)N1CCN(C(c2ccccc2)c2ccccc2)CC1,HEK293,,,,IC50,> 10 µM
COc1ccc(-c2ccc(-c3ccc(C(=N)N)nc3)s2)cc1,SK-MEL-28,SRB,,,GI50,1750 nM
CC(=O)c1c(C)c2cnc(Nc3ccc(N4CCNCC4)cn3)nc2n(C2CCCC2)c1=O,HCC1428,resazurin,,,GI50,600 nM
Clc1ccccc1-c1ccc(CNCC2(N3CCCC3)COC2)o1,T98G,,30 µM,48 h,viability,94.9%
CCCCc1n(Cc2ccc3ccccc3n2)cc[n+]1Cc1ccc2ccccc2n1,NCI-H322M,SRB,,,TGI,16.3 µM
c1ccc(-c2ccc(CNCC3(N4CCCC4)COC3)o2)cc1,GBM6,,30 µM,48 h,viability,80.5%
Cc1cc(=O)c(-c2ccc(Oc3ccc(C(F)(F)F)cc3)cc2)c(C)n1O,HEK293,,,,IC50,> 10 µM
FC1CCN(C2(CNCc3ccc(-c4ccccc4)o3)COC2)C1 (centres unmarked),GBM6,,30 µM,48 h,viability,72.7%
CCC(=O)Nc1cc(Nc2nc(N3CCc4sccc4C3)c3cccnc3n2)c(OC)cc1N1CCN(CC)CC1,NCI-H1975,MTT,,,IC50,0.198 µM
COc1ccc(-c2ccc(-c3ccc(C(=N)N)nc3)s2)cc1Cl,SF-539,SRB,,,GI50,1740 nM
Cc1cc(=O)c(-c2ccc(Oc3ccc(Cl)cc3Cl)cc2)c(C)[nH]1,HEK293,,,,IC50,> 10 µM
c1ccc(-c2n(Cc3ccc4ccccc4c3)cc[n+]2Cc2ccc3ccccc3c2)cc1,NCI-H322M,SRB,,,TGI,2.82 µM
CCCCCCCc1ccc(-c2c(C)[nH]c(C)c(Cl)c2=O)cn1,HEK293,,,,IC50,> 10 µM
C=CC(=O)Nc1cc(Nc2nc(N3CCc4sccc4C3)c3cccnc3n2)c(OC)cc1N1CCN(CC)CC1,NCI-H1975,MTT,,,IC50,1.36 µM
COc1c(OCCCN2CCOCC2)ccc2c1N=C(NC(=O)c1sc(C)nc1C)N1CCN=C21,KPL4,,,,EC50,86 nM
C=CC(=O)Nc1cccc(Oc2nc(Nc3ccc(N4CCN(C)CC4)cc3)nc3ccsc23)c1,NCI-H1975,MTT,,,IC50,0.458 µM
c1cc2cc(CNCC3(N4CCCC4)COC3)ccc2[nH]1,T98G,,30 µM,48 h,viability,98.2%
CCN(c1cc(-c2ccc(CN3CCOCC3)cc2)cc(C(=O)NCc2c(C)cc(C)[nH]c2=O)c1C)C1CCOCC1,KARPAS-422,,,8 days,GI50,250 nM
C=CC(=O)Nc1cc(Nc2nc(Nc3cnn(C)c3)c3sccc3n2)c(OC)cc1N(C)CCN(C)C,NCI-H1975,MTT,,,IC50,4.54 µM
Cn1cc(-c2cc(N3CCCCS3(=O)=O)ccc2Oc2ccc(F)cc2F)c2c(F)c[nH]c2c1=O,Rec1,CCK-8,,72 h,GI50,15 nM
Cc1cc(=O)c(-c2ccc(OCc3ccc(OC(F)(F)F)cc3)cc2)c(C)[nH]1,HEK293,,,,IC50,> 10 µM
COc1cc(N(C)CCN(C)C)c(NC(=O)/C=C/C(C)C)cc1Nc1nc(N2CCc3sccc3C2)c2sccc2n1,NCI-H1975,MTT,,,IC50,15.6 µM
